Data on 1 compound can be found in ChEMBL document CHEMBL1145212, “Fluorinated diaryl sulfides as serotonin transporter ligands: synthesis, structure-activity relationship study, and in vivo evaluation of fluorine-18-labeled compounds as PET imaging agents” (J Med Chem, 2005).

Assay [1] addresses Sodium-dependent serotonin transporter (Rattus norvegicus) (UniProt P31652). The experiment in a line: Specific binding of [18F]AFA in rat hippocampus after citalopram treatment; n=3. The assay is classed as functional, tissue-based. To be noted: tested as the 18F-labelled form. Put shortly:
(§1)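 Rats, three per group, were pretreated iv with blocker at 2 mg/kg in saline, or with saline as control, 10–15 min before tail-vein F-18 radioligand (about 20 µCi). Killed at 60 min and regional %ID/g determined. Specific binding = (region activity − cerebellum activity)/cerebellum activity; mean ± SD.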

Assay [2] is filed under the species Rattus norvegicus. As to the kind of experiment: Regional uptake of [18F]AFA in cerebellum of rat pretreated with compound 7f; n=3. To be noted: tested as the 18F-labelled form. The assay is classed as functional, organism-based.
For assay [3], the species on record is Rattus norvegicus. As to the kind of experiment: Regional uptake of [18F]AFA in striatum of rat pretreated with compound nisoxetine; n=3. The format is functional, organism-based. To be noted: tested as the 18F-labelled form. A digest of the protocol: (§2)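 Male Sprague-Dawley rats, three per group, received blocker (2 mg/kg iv in saline) or saline only (controls) 10–15 min before about 20 µCi of tail-vein F-18 radioligand. Killed 60 min after tracer. Blood and brain regions weighed and gamma-counted. %ID/g was decay- and tail-corrected; mean ± SD.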

The species entered for assay [4] is Rattus norvegicus. The experiment in a line: Regional uptake of [18F]AFA in cerebellum of rat pretreated with compound nisoxetine; n=3. The format is functional, organism-based. To be noted: tested as the 18F-labelled form. Put shortly:
as §2

In assay [5] the target is Sodium-dependent serotonin transporter (Rattus norvegicus) (UniProt P31652). As to the kind of experiment: Specific binding of [18F]AFA in rat thalamus after citalopram treatment; n=3. To be noted: tested as the 18F-labelled form. The assay is classed as functional, tissue-based. Put shortly: as §1
The species named for assay [6] is Rattus norvegicus. The experiment in a line: Regional uptake of [18F]AFA in blood of rat pretreated with compound 7f; n=3. The assay is classed as functional, organism-based. To be noted: tested as the 18F-labelled form.
Assay [7] deals with Sodium-dependent serotonin transporter (Homo sapiens, UniProt P31645). The experiment in a line: In vitro displacement of [3H]paroxetine from human serotonin transporter expressed in HEK293 cells. The assay is classed as cell-based. For orientation: Loss of bound radioactivity is the signal in a displacement assay; it reports binding, not function.
Assay [8] addresses Sodium-dependent serotonin transporter (Rattus norvegicus) (UniProt P31652). The experiment in a line: Specific binding in rat hypothalamus at 60 min postinjection in vivo. To be noted: tested as the 18F-labelled form. The format is functional, organism-based. Put shortly:
(§3)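 Male Sprague-Dawley rats, n=3 per time point, received about 20 µCi of F-18 radioligand in saline iv by tail vein and were killed at 10–120 min. %ID/g was measured with decay and tail-residual correction. Hypothalamic specific binding = (%ID/g hypothalamus − %ID/g cerebellum)/%ID/g cerebellum; mean ± SD.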

The species entered for assay [9] is Rattus norvegicus. As to the kind of experiment: Regional uptake of [18F]AFA in frontal cortex of rat pretreated with compound GBR-12935; n=3. The assay is classed as functional, organism-based. The conditions noted are these: tested as the 18F-labelled form. A digest of the protocol: as §2
For assay [10], the species on record is Rattus norvegicus. As to the kind of experiment: Regional uptake of [18F]AFP in thalamus of rat pretreated with compound 7f; n=3. To be noted: tested as the 18F-labelled form.
Assay [11] is filed under the species Rattus norvegicus. The experiment in a line: Regional uptake of [18F]-AFA in blood of rat pretreated with compound GBR-12935; n=3. The assay is classed as functional, organism-based. The conditions noted are these: tested as the 18F-labelled form. A digest of the protocol:
as §2

Assay [12] is filed under the species Rattus norvegicus. The experiment in a line: Regional uptake of [18F]AFA in cerebellum of rat pretreated with compound citalopram; n=3. To be noted: tested as the 18F-labelled form. The assay is classed as functional, organism-based. A digest of the protocol: as §2
For assay [13], the species on record is Rattus norvegicus. The experiment in a line: Regional uptake of [18F]AFA in frontal cortex of rat pretreated with compound nisoxetine; n=3. The format is functional, organism-based. To be noted: tested as the 18F-labelled form. A digest of the protocol:
as §2

Assay [14] concerns the target Sodium-dependent serotonin transporter (Rattus norvegicus) (UniProt P31652). As to the kind of experiment: Specific binding in rat hypothalamus at 120 min postinjection in vivo. The conditions noted are these: tested as the 18F-labelled form. The format is functional, organism-based. A digest of the protocol: as §3
Assay [15] is filed under the species Rattus norvegicus. As to the kind of experiment: Regional uptake of [18F]AFA in thalamus of rat pretreated with compound nisoxetine; n=3. The conditions noted are these: tested as the 18F-labelled form. The assay is classed as functional, organism-based. A digest of the protocol: as §2
Assay [16] addresses Sodium-dependent serotonin transporter (Rattus norvegicus) (UniProt P31652). The experiment in a line: Specific binding of [18F]AFA in rat frontal cortex after GBR-12935 treatment; n=3. The format is functional, tissue-based. The conditions noted are these: tested as the 18F-labelled form. A digest of the protocol: as §1
Assay [17] has the same target. The experiment in a line: Specific binding in rat hypothalamus at 30 min postinjection in vivo. The format is functional, organism-based. To be noted: tested as the 18F-labelled form. Put shortly: as §3
The species named for assay [18] is Rattus norvegicus. The experiment in a line: Regional uptake of [18F]-AFA in hypothalamus of rat pretreated with compound 7f; n=3. The assay is classed as functional, organism-based. To be noted: tested as the 18F-labelled form.
Assay [19] has as its target Sodium-dependent serotonin transporter (Rattus norvegicus) (UniProt P31652). The experiment in a line: Specific binding of [18F]AFA in rat frontal cortex after citalopram treatment; n=3. To be noted: tested as the 18F-labelled form. The assay is classed as functional, tissue-based. A digest of the protocol: as §1
Assay [20] has the same target. The experiment in a line: Specific binding of [18F]AFA in rat thalamus after nisoxetine treatment; n=3. The format is functional, tissue-based. The conditions noted are these: tested as the 18F-labelled form. Put shortly: as §1
For assay [21] the target is unchanged. As to the kind of experiment: Specific binding in rat hypothalamus at 10 min postinjection in vivo. The format is functional, organism-based. The conditions noted are these: tested as the 18F-labelled form. A digest of the protocol:
as §3

The target is the same in assay [22]. As to the kind of experiment: Specific binding of [18F]-AFA in rat striatum after nisoxetine treatment; n=3. The assay is classed as functional, tissue-based. To be noted: tested as the 18F-labelled form. Put shortly:
as §1

The target is the same in assay [23]. As to the kind of experiment: Specific binding of [18F]AFA in rat hippocampus after nisoxetine treatment; n=3. The assay is classed as functional, tissue-based. The conditions noted are these: tested as the 18F-labelled form. A digest of the protocol: as §1
The species entered for assay [24] is Rattus norvegicus. The experiment in a line: Regional uptake of [18F]AFA in frontal cortex of rat pretreated with compound 7f; n=3. The conditions noted are these: tested as the 18F-labelled form. The assay is classed as functional, organism-based.

Chain of Sodium-dependent serotonin transporter (Rattus norvegicus) (P31652 whole entry): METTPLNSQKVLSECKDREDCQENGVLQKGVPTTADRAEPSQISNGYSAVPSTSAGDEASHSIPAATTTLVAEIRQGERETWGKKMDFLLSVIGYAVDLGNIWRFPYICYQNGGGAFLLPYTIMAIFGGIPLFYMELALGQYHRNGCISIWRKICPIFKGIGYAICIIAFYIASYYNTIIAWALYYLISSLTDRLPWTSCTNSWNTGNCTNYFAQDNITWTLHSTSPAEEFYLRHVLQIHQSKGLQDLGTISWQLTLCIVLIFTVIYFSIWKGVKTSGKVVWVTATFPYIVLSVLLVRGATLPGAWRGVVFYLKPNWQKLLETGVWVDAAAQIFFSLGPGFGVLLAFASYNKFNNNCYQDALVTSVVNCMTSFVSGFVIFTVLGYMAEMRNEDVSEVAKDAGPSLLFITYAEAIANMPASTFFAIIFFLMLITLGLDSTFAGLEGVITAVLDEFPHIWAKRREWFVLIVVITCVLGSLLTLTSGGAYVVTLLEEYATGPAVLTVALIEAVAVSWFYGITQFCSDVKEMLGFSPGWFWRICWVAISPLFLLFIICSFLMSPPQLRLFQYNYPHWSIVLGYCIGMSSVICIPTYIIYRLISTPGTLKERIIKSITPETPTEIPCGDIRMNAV
Chain of Sodium-dependent serotonin transporter (P31645 whole entry): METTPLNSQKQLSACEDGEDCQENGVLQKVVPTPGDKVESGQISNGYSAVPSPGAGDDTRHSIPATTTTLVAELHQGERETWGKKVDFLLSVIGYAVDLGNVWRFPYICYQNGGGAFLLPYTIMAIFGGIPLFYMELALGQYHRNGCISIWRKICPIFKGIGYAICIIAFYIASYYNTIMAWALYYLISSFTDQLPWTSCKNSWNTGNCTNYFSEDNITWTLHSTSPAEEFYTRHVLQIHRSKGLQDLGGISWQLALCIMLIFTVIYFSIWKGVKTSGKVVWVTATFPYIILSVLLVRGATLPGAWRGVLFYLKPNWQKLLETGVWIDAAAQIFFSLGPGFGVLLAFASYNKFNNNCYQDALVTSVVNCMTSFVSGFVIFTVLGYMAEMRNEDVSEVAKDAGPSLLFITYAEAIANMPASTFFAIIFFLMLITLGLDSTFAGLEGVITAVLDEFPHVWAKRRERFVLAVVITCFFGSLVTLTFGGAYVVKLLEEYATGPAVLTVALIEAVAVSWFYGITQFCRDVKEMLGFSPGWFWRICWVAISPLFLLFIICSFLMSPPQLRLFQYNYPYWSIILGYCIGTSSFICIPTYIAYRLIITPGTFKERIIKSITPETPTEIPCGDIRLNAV

As to `CN(C)Cc1ccccc1Sc1ccc(CCCF)cc1N`, the Specific binding in assay [1] stood at 0.32 %ID/g; in assay [5] it was 0.74 %ID/g; in [8], 0.85 %ID/g; in assay [16] it was 0.64 %ID/g; in assay [17] it was 0.57 %ID/g; in assay [19], 0.84 %ID/g. The Specific binding in assay [20] is 0.88 %ID/g; in assay [21] it was 0.34 %ID/g; in [22], 0.58 %ID/g; in assay [23], 1.02 %ID/g. In addition, the Uptake stood at 0.08 %ID/g in the assay filed under Rattus norvegicus [2]; 0.13 %ID/g in the assay filed under Rattus norvegicus [3]; 0.08 %ID/g in the assay listed under Rattus norvegicus [4]; 0.07 %ID/g in the assay filed under Rattus norvegicus [6]; 0.15 %ID/g in the assay filed under Rattus norvegicus [9]; 0.1 %ID/g in the assay filed under Rattus norvegicus [10]. Moreover, the Uptake was determined as 0.09 %ID/g in the assay listed under Rattus norvegicus [11]; 0.08 %ID/g in the assay listed under Rattus norvegicus [12]; 0.13 %ID/g in the assay listed under Rattus norvegicus [13]; 0.15 %ID/g in the assay listed under Rattus norvegicus [15]; 0.1 %ID/g in the assay filed under Rattus norvegicus [18]; 0.08 %ID/g in the assay filed under Rattus norvegicus [24]. Besides, the inhibition constant Ki – broadly, a dissociation constant, usually derived from enzyme kinetics or from competition with a known ligand – in [7] came to 3.58 nM. For the same compound, the Specific binding (dimensionless ratio) in [14] came out at 2.4.
